Experimental data as given in ChEMBL document CHEMBL2407075, “Sulphonamido-quinoxalines: search for anticancer agent” (Eur J Med Chem, 2013).

What was measured:
Type in all cases: functional
PC-3 [1] = test: Growth inhibition of human PC3 cells assessed as cell growth at 10^-4 M after 48 hrs by sulforhodamine B assay; conditions: PC-3, 48 h, read-out: Activity
OVCAR-8 = test: Growth inhibition of human OVCAR8 cells assessed as cell growth at 10^-4 M after 48 hrs by sulforhodamine B assay; conditions: OVCAR-8, 48 h, read-out: Activity
SK-MEL-28 = test: Growth inhibition of human SK-MEL-28 cells assessed as cell growth at 10^-4 M after 48 hrs by sulforhodamine B assay; conditions: SK-MEL-28, 48 h, read-out: Activity
Malme-3M [2] = test: Growth inhibition of human MALME-3M cells assessed as cell growth at 10^-4 M after 48 hrs by sulforhodamine B assay; conditions: read-out: Activity
A549 = test: Growth inhibition of human A549/ATCC cells assessed as cell growth at 10^-4 M after 48 hrs by sulforhodamine B assay; conditions: A549, 48 h, read-out: Activity
Outline: (§1)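 Five-dose NCI-60 run (0.01, 0.1, 1, 10 and 100 µM, as 10-fold dilutions from a DMSO stock made at 400× the top final level). Cells were grown in RPMI 1640 with 5% FBS and 2 mM glutamine and plated for 24 h. They were then exposed for 48 h at 37 °C and 5% CO2. TCA fixation was followed by SRB staining with A515 read-out. Percent growth was taken relative to time-zero and control plates.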

MOLT-4 = test: Growth inhibition of human MOLT4 cells assessed as cell growth at 10^-4 M after 48 hrs by sulforhodamine B assay; conditions: MOLT-4, 48 h, read-out: Activity
RPMI-8226 = test: Growth inhibition of human RPMI8226 cells assessed as cell growth at 10^-4 M after 48 hrs by sulforhodamine B assay; conditions: RPMI-8226, 48 h, read-out: Activity
RXF 393 = test: Growth inhibition of human RXF393 cells assessed as cell growth at 10^-5 M after 48 hrs by sulforhodamine B assay; conditions: RXF 393, 48 h, read-out: Activity
COLO 205 = test: Growth inhibition of human COLO205 cells assessed as cell growth at 10^-5 M after 48 hrs by sulforhodamine B assay; conditions: COLO 205, 48 h, read-out: Activity; outline: as §1
HOP-92 = test: Growth inhibition of human HOP92 cells assessed as cell growth at 10^-5 M after 48 hrs by sulforhodamine B assay; conditions: HOP-92, 48 h, read-out: Activity
Outline: (§2)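 Five-dose screen at NCI. Cells in RPMI 1640 with 5% FBS and 2 mM L-glutamine, seeded at 5000–40,000 cells/well and grown 24 h at 37 °C, 5% CO2 before dosing, with time-zero plates TCA-fixed. Drug diluted from DMSO stock to 0.01, 0.1, 1, 10 and 100 µM final, 48 h. Cells fixed with cold TCA (10% final), stained with 0.4% SRB and read at 515 nm. Percent growth from Tz, control and test absorbances; GI50, TGI and LC50 from dose-response curves.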

HOP-62 [3] = test: Growth inhibition of human HOP62 cells assessed as cell growth at 10^-5 M after 48 hrs by sulforhodamine B assay; conditions: HOP-62, 48 h, read-out: Activity; outline: as §2
[4] = Growth inhibition of human NCI-ADR-RES cells assessed as cell growth at 10^-6 M after 48 hrs by sulforhodamine B assay; conditions: read-out: Activity
MDA-MB-435 = test: Growth inhibition of human MDA-MB-435 cells assessed as cell growth at 10^-6 M after 48 hrs by sulforhodamine B assay; conditions: MDA-MB-435, 48 h, read-out: Activity
HOP-62 [5] = test: Growth inhibition of human HOP62 cells assessed as cell growth at 10^-6 M after 48 hrs by sulforhodamine B assay; conditions: HOP-62, 48 h, read-out: Activity; outline: as §2
SNB-19 [6] = test: Growth inhibition of human SNB19 cells assessed as cell growth at 10^-7 M after 48 hrs by sulforhodamine B assay; conditions: SNB-19, 48 h, read-out: Activity
KM12 [7] = test: Growth inhibition of human KM12 cells assessed as cell growth at 10^-7 M after 48 hrs by sulforhodamine B assay; conditions: KM12, 48 h, read-out: Activity
[8] = Growth inhibition of human HCC2998 cells assessed as cell growth at 10^-7 M after 48 hrs by sulforhodamine B assay; conditions: HCC 2998, 48 h, read-out: Activity; outline: as §2
NCI-H322M = test: Growth inhibition of human NCI-H322M cells assessed as cell growth at 10^-7 M after 48 hrs by sulforhodamine B assay; conditions: read-out: Activity
KM12 [9] = test: Growth inhibition of human KM12 cells assessed as cell growth at 10^-8 M after 48 hrs by sulforhodamine B assay; conditions: KM12, 48 h, read-out: Activity
[10] = Growth inhibition of human HCC2998 cells assessed as cell growth at 10^-8 M after 48 hrs by sulforhodamine B assay; conditions: HCC 2998, 48 h, read-out: Activity; outline: as §2
HL-60(TB) = test: Growth inhibition of human HL-60(TB) cells assessed as cell growth at 10^-8 M after 48 hrs by sulforhodamine B assay; conditions: HL-60, 48 h, read-out: Activity
Outline: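 HL-60(TB) suspension cells were treated 48 h at 37 °C within the five-dose series (0.01–100 µM), fixed with 16% final TCA and SRB-stained, read at 515 nm. Percentage growth at each concentration = (Ti−Tz)/(C−Tz)×100, or (Ti−Tz)/Tz×100 when Ti<Tz, with time-zero (Tz) and untreated control (C) plates.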

MCF7 = test: Growth inhibition of human MCF7 cells after 48 hrs by sulforhodamine B assay; conditions: MCF7, 48 h; for CC50: read-out: LC50 (the source's name)
Outline: (§3)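 Adherent cells in RPMI 1640 with 5% FBS and 2 mM L-glutamine were plated at 5000–40,000 cells/well and grown 24 h. Five concentrations (0.01–100 µM, DMSO stock) were added for 48 h at 37 °C. Cells were fixed with cold TCA (10% final) and stained with SRB, read at 515 nm. GI50 came from log concentration–growth curves against time-zero and control plates.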

PC-3 [11] = test: Growth inhibition of human PC3 cells after 48 hrs by sulforhodamine B assay; conditions: PC-3, 48 h; for CC50: read-out: LC50 (the source's name); outline: as §3
ACHN = test: Growth inhibition of human ACHN cells after 48 hrs by sulforhodamine B assay; conditions: for CC50: read-out: LC50 (the source's name); outline: as §3
Malme-3M [12] = test: Growth inhibition of human MALME-3M cells after 48 hrs by sulforhodamine B assay; conditions: read-out: LC50 (the source's name); outline: as §3
SNB-19 [13] = test: Growth inhibition of human SNB19 cells after 48 hrs by sulforhodamine B assay; conditions: SNB-19, 48 h; for CC50: read-out: LC50 (the source's name); outline: as §3
NCI-H23 = test: Growth inhibition of human NCI-H23 cells after 48 hrs by sulforhodamine B assay; conditions: NCI-H23, 48 h; for CC50: read-out: LC50 (the source's name)
Outline: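 Five-dose NCI 60 screen at 0.01, 0.1, 1, 10 and 100 µM, 48 h exposure after 24 h preincubation, in RPMI 1640 with 5% FBS and 2 mM glutamine. Fixed with TCA (10% final for adherent cells, 16% for suspension cells), stained with SRB, A515 read. Percent growth uses time-zero (Tz), control and treated plates. GI50, TGI and LC50 are read from the dose-response curves.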

| SMILES | growth at 100 µM (PC-3 [1]) | growth at 100 µM (OVCAR-8) | growth at 100 µM (SK-MEL-28) | growth at 100 µM (Malme-3M [2]) | growth at 100 µM (A549) | growth at 100 µM (MOLT-4) | growth at 100 µM (RPMI-8226) | growth at 10 µM (RXF 393) | growth at 10 µM (COLO 205) | growth at 10 µM (HOP-92) | growth at 10 µM (HOP-62 [3]) | growth at 1 µM [4] | growth at 1 µM (MDA-MB-435) | growth at 1 µM (HOP-62 [5]) | growth at 0.1 µM (SNB-19 [6]) | growth at 0.1 µM (KM12 [7]) | growth at 0.1 µM [8] | growth at 0.1 µM (NCI-H322M) | growth at 0.01 µM (KM12 [9]) | growth at 0.01 µM [10] | other results |
| --- | --- | --- | --- | --- | --- | --- | --- | --- | --- | --- | --- | --- | --- | --- | --- | --- | --- | --- | --- | --- | --- |
| O=S(=O)(Nc1ccccn1)c1ccc2nc(-c3ccccc3)c(-c3ccccc3)nc2c1 | 23% | 46% | 82% | 97% | 51% | 48% | 27% | -44% | -73% | -18% | 16% | 84% | 91% | 115% | 93% | 99% | 100% | 102% | 91% | 99% | growth at 0.01 µM (HL-60(TB)): 98%; GI50 (MCF7): 2.18 µM; CC50 (MCF7): > 100 µM; GI50 (PC-3 [11]): 1.39 µM; CC50 (PC-3 [11]): > 100 µM; TGI (ACHN): > 100 µM; CC50 (ACHN): > 100 µM; CC50 (Malme-3M [12]): > 100 µM; TGI (SNB-19 [13]): > 100 µM; CC50 (SNB-19 [13]): > 100 µM; GI50 (NCI-H23): 2.45 µM; TGI (NCI-H23): > 100 µM; CC50 (NCI-H23): > 100 µM |
| O=S(=O)(Nc1ccc(Cl)cc1)c1ccc2nc(-c3ccccc3)c(-c3ccccc3)nc2c1 | 42% | 72% | 82% | 108% | 73% | 68% | 40% | -41% | -11% | -13% | 13% | 89% | 92% | 105% | 96% | 94% | 99% | 98% | 103% | 99% | growth at 0.01 µM (HL-60(TB)): 97%; CC50 (MCF7): > 100 µM; GI50 (PC-3 [11]): 1.47 µM; CC50 (PC-3 [11]): > 100 µM; TGI (ACHN): > 100 µM; CC50 (ACHN): > 100 µM; CC50 (Malme-3M [12]): > 100 µM; TGI (SNB-19 [13]): > 100 µM; CC50 (SNB-19 [13]): > 100 µM; TGI (NCI-H23): > 100 µM; CC50 (NCI-H23): > 100 µM |
